Results published in ChEMBL document CHEMBL1828561, “Identification of a potent and selective free fatty acid receptor 1 (FFA1/GPR40) agonist with favorable physicochemical and in vitro ADME properties” (J Med Chem, 2011).
In brackets after ≈: the same amount, converted by molar mass. Activity calls are given as the source filed them. The calls are words filed in the database; no cut-off is given here.

Legend:
[1] = test system: 1321-N1; test: Selectivity for human FFA1 receptor expressed in human 1321N1 cells over 5HT3 receptor; format: cell-based
[2] = Apparent permeability across methotrexate treated human HT-29 cells; format: ADME, cell-based
Outline: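 HT29-MTX mucus-producing cells, passage 32, grown 23 days (TEER > 750 Ω cm²). Compound at 100 μM (10 mM DMSO stock diluted 1:100 in buffer). […] Non-permeated drug measured for recovery. Monolayer integrity checked by 20 μM carboxyfluorescein after 1 h and TEER.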

[3] = molecular target: CYP2C19 (Homo sapiens, UniProt P33261); test: Inhibition of CYP2C19 at 10 uM; format: ADME
[4] = test system: 1321-N1; test: Selectivity for human FFA1 receptor expressed in human 1321N1 cells over dopamine transporter; format: cell-based
[5] = test system: 1321-N1; test: Selectivity for human FFA1 receptor expressed in human 1321N1 cells over […]; format: cell-based
[6] = test system: 1321-N1; test: Selectivity for human FFA1 receptor expressed in human 1321N1 cells over CXCR2 receptor; format: cell-based
[7] = test system: 1321-N1; test: Selectivity for human FFA1 receptor expressed in human 1321N1 cells over 5HT1B receptor; format: cell-based
[8] = molecular target: Free fatty acid receptor 1 (Homo sapiens, UniProt O14842); test: Agonist activity at human FFA1 receptor expressed in human HEK293 assessed as accumulation of IP1 by time-resolved fluorescence assay; format: functional, cell-based
Outline: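 Doxycycline-inducible FLAG-tagged human FFA1 in Flp-In T-Rex HEK293 cells, 100 000 cells/well (384-well). 20 min at 37 °C, then ligands in HBSS/10 mM HEPES/50 mM LiCl for 30 min. HTRF IP1 kit (d2 conjugate, Eu cryptate anti-IP1), 60 min at room temperature. 665/620 nm ratio expressed as ΔF%, normalized to maximal response at 10 μM of the reference agonist; n = 5.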

[9] = test system: 1321-N1; test: Selectivity for human FFA1 receptor expressed in human 1321N1 cells over 5HT7 receptor; format: cell-based
[10] = test system: 1321-N1; test: Selectivity for human FFA1 receptor expressed in human 1321N1 cells over MT1 receptor; format: cell-based
[11] = test system: 1321-N1; test: Selectivity for human FFA1 receptor expressed in human 1321N1 cells over Y2 receptor; format: cell-based
[12] = test system: 1321-N1; test: Selectivity for human FFA1 receptor expressed in human 1321N1 cells over Cl- channel; format: cell-based
[13] = test system: 1321-N1; test: Selectivity for human FFA1 receptor expressed in human 1321N1 cells over NK2 receptor; format: cell-based
[14] = test system: 1321-N1; test: Selectivity for human FFA1 receptor expressed in human 1321N1 cells over Ca2+ channel; format: cell-based
[15] = test system: 1321-N1; test: Selectivity for human FFA1 receptor expressed in human 1321N1 cells over beta1 receptor; format: cell-based
[16] = molecular target: Free fatty acid receptor 1 (Rattus norvegicus) (UniProt Q8K3T4); test: Agonist activity at FFA1 receptor in rat INS-1E cells assessed as movement of cellular constitiuent by DMR assay; format: functional, cell-based
Outline: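 Label-free DMR on an Epic optical biosensor. Rat INS-1E cells, 30 000/well on fibronectin-coated 384-well sensor plates, cultured 20–24 h to confluence. Washed in HBSS/20 mM HEPES and equilibrated 1 h at 28 °C. Baseline read, compound added, wavelength shift (pm) monitored ≥5000 s. Antagonist line: 0.3 μM agonist with the FFA1 antagonist over a concentration range, pIC50 derived, n = 4.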

[17] = test system: 1321-N1; test: Selectivity for human FFA1 receptor expressed in human 1321N1 cells over 5HT5a receptor; format: cell-based
[18] = test system: 1321-N1; test: Selectivity for human FFA1 receptor expressed in human 1321N1 cells over VPAC1 receptor; format: cell-based
[19] = test system: 1321-N1; test: Selectivity for human FFA1 receptor expressed in human 1321N1 cells over GAL2 receptor; format: cell-based
[20] = test system: 1321-N1; test: Selectivity for human FFA1 receptor expressed in human 1321N1 cells over NTS1 receptor; format: cell-based
[21] = Apparent permeability from apical to basolateral side of human Caco2/TC7 cells; format: ADME, cell-based; details: Caco-2
Outline: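 Caco-2 TC7 monolayers, apical to basolateral transport at pH 6.5 apical/7.4 basolateral.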

[22] = molecular target: T1, CYP1A2 (Homo sapiens, UniProt P05177); test: Inhibition of CYP1A2 at 10 uM; format: ADME
T1 sequence (P05177 whole entry): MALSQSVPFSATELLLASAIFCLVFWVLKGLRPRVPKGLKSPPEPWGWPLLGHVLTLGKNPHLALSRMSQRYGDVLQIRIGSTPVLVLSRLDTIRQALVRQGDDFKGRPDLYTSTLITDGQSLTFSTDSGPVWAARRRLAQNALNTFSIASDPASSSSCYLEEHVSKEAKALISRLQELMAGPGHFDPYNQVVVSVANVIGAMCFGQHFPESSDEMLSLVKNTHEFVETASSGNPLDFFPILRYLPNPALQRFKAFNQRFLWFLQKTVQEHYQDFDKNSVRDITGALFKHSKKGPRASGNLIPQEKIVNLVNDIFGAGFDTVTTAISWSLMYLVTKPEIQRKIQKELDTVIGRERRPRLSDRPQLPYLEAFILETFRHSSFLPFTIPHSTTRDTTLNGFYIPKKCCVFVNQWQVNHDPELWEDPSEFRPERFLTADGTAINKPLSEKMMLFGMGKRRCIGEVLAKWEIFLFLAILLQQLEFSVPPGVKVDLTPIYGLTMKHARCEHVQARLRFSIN

[23] = test system: 1321-N1; test: Selectivity for human FFA1 receptor expressed in human 1321N1 cells over H1 receptor; format: cell-based
[24] = test system: Liver; test: Metabolic stability in human liver S9 fraction; format: ADME, subcellular
[25] = test system: 1321-N1; test: Selectivity for human FFA1 receptor expressed in human 1321N1 cells over M2 receptor; format: cell-based
[26] = test system: 1321-N1; test: Selectivity for human FFA1 receptor expressed in human 1321N1 cells over alpha1 receptor; format: cell-based
[27] = Aqueous solubility of the compound in PBS at pH 7.4; format: physicochemical
Outline: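 Solubility measured in PBS at pH 7.4.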

[28] = test system: 1321-N1; test: Selectivity for human FFA1 receptor expressed in human 1321N1 cells over ETA receptor; format: cell-based
[29] = test system: HEK293; test: Selectivity for human FFA1 receptor expressed in human 1321N1 cells over human FFA2 receptor expressed in HEK293 cells at 10 uM; format: cell-based
[30] = test system: 1321-N1; test: Selectivity for human FFA1 receptor expressed in human 1321N1 cells over Na+ channel; format: cell-based
[31] = test system: 1321-N1; test: Selectivity for human FFA1 receptor expressed in human 1321N1 cells over SKCa channel; format: cell-based
[32] = test system: 1321-N1; test: Selectivity for human FFA1 receptor expressed in human 1321N1 cells over Mu receptor; format: cell-based
[33] = test system: 1321-N1; test: Selectivity for human FFA1 receptor expressed in human 1321N1 cells over H2 receptor; format: cell-based
[34] = test system: 1321-N1; test: Selectivity for human FFA1 receptor expressed in human 1321N1 cells over kappa receptor; format: cell-based
[35] = test system: 1321-N1; test: Selectivity for human FFA1 receptor expressed in human 1321N1 cells over CCR1 receptor; format: cell-based
[36] = Plasma protein binding in human; format: ADME, cell-free; details: read-out: PPB (converted)
[37] = test system: 1321-N1; test: Selectivity for human FFA1 receptor expressed in human 1321N1 cells over PPARgamma receptor; format: cell-based
[38] = test system: 1321-N1; test: Selectivity for human FFA1 receptor expressed in human 1321N1 cells over B2 receptor; format: cell-based
[39] = test system: 1321-N1; test: Selectivity for human FFA1 receptor expressed in human 1321N1 cells over AT1 receptor; format: cell-based
[40] = test system: 1321-N1; test: Selectivity for human FFA1 receptor expressed in human 1321N1 cells over Y1 receptor; format: cell-based

Chain of Free fatty acid receptor 1 (O14842 whole entry): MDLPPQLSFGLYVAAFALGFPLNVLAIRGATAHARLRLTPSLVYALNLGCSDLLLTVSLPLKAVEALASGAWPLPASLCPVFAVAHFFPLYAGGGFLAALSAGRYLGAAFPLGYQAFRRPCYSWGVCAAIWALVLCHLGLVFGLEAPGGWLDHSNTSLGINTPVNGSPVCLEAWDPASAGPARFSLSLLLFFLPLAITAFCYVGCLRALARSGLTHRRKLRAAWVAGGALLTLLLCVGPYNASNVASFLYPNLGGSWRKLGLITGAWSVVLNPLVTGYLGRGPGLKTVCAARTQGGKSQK
Chain of Free fatty acid receptor 1 (Rattus norvegicus) (Q8K3T4 whole entry): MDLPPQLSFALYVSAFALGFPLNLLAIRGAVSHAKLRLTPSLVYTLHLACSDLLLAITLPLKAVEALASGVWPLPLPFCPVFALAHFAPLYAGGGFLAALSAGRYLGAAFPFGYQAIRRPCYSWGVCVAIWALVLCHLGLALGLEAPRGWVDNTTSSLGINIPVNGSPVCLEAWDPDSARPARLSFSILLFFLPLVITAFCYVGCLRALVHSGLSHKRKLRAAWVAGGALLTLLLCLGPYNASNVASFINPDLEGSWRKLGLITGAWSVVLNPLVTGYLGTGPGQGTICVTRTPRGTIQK
Chain of CYP2C19 (P33261 whole entry): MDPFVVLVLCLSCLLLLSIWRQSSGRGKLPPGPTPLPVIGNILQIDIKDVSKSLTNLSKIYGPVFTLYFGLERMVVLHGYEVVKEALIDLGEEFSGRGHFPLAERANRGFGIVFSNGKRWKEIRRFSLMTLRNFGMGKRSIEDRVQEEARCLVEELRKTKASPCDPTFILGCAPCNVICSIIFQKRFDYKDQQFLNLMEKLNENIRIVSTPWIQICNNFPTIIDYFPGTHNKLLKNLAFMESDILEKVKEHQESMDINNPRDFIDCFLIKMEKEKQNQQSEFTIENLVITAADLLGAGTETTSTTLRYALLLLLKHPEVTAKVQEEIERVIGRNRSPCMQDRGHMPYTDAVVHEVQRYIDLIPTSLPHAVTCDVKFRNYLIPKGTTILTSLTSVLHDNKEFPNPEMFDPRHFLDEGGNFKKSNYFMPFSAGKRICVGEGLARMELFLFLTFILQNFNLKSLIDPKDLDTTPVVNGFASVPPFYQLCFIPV

Which Selectivity ratio [1] does the source give for `O=C(O)CCc1ccc(C#Cc2cc(Cl)nc(Cl)c2)cc1` here?
The Selectivity ratio was > 100.

And the Papp [2]?
Its Papp is 16.4 ×10⁻⁶ cm/s.

And the inhibition at 10 µM [3]?
The inhibition at 10 µM was -7%.

And the Selectivity ratio [4]?
Its Selectivity ratio is > 100.

And the Selectivity ratio [5]?
Its Selectivity ratio is > 100.

And the Selectivity ratio [6]?
Its Selectivity ratio is > 100.

What about the Selectivity ratio [7] of the same molecule?
The Selectivity ratio was > 100.

And the Activity [8]?
Its Activity is “Active”.

What about the Selectivity ratio [9] of the same molecule?
Its Selectivity ratio is > 100.

And the Selectivity ratio [10]?
Its Selectivity ratio is > 100.

What about the Selectivity ratio [11] of the same molecule?
The Selectivity ratio was > 100.

What about the Selectivity ratio [12] of the same molecule?
Its Selectivity ratio is > 100.

What about the Selectivity ratio [13] of the same molecule?
The Selectivity ratio was > 100.

And the Selectivity ratio [14]?
Its Selectivity ratio is > 100.

What about the Selectivity ratio [15] of the same molecule?
Its Selectivity ratio is > 100.

What about the Activity [16] of the same molecule?
Its Activity is “Active”.

What about the Selectivity ratio [17] of the same molecule?
The Selectivity ratio was > 100.

And the Selectivity ratio [18]?
The Selectivity ratio was > 100.

And the Selectivity ratio [19]?
Its Selectivity ratio is > 100.

And the Selectivity ratio [20]?
Its Selectivity ratio is > 100.

And the Papp A→B [21]?
Its Papp A→B is 112 ×10⁻⁶ cm/s.

And the inhibition at 10 µM [22]?
Its inhibition at 10 µM is -7%.

What about the Selectivity ratio [23] of the same molecule?
The Selectivity ratio was > 100.

And the Stability [24]?
The Stability was 97%.

What about the Selectivity ratio [25] of the same molecule?
Its Selectivity ratio is > 100.

What about the Selectivity ratio [26] of the same molecule?
The Selectivity ratio was > 100.

And the solubility [27]?
Its solubility is 199 µM (≈ 63.7 µg/mL).

And the Selectivity ratio [28]?
Its Selectivity ratio is > 100.

What about the Selectivity ratio [29] of the same molecule?
The Selectivity ratio was > 100.

And the Selectivity ratio [30]?
Its Selectivity ratio is > 100.

And the Selectivity ratio [31]?
Its Selectivity ratio is > 100.

What about the Selectivity ratio [32] of the same molecule?
The Selectivity ratio was > 100.

What about the Selectivity ratio [33] of the same molecule?
The Selectivity ratio was > 100.

What about the Selectivity ratio [34] of the same molecule?
Its Selectivity ratio is > 100.

What about the Selectivity ratio [35] of the same molecule?
Its Selectivity ratio is > 100.

What about the fraction unbound [36] of the same molecule?
The fraction unbound was 0.031.

What about the Selectivity ratio [37] of the same molecule?
The Selectivity ratio was > 100.

What about the Selectivity ratio [38] of the same molecule?
The Selectivity ratio was > 100.

And the Selectivity ratio [39]?
Its Selectivity ratio is > 100.

What about the Selectivity ratio [40] of the same molecule?
Its Selectivity ratio is > 100.
